According to ChEMBL document CHEMBL1145518, “Potent immune-modulating and anticancer effects of NKT cell stimulatory glycolipids” (2007):
The source made the active and inactive calls. The calls are words filed in the database; no cut-off is given here.

Experiments:
[1] = Induction of IFN-gamma secretion in human CD161+ CD3+ NKT cells at 10 ug/ml after 18 hrs relative to basal level; assay type: functional
How it was run: (§1)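 Human Vα24i NKT cell lines were expanded for 10 days on irradiated (3,000 rad) autologous immature DCs with 10 units/ml IL-2. The cells (1 × 10^5) were cocultured with 5 × 10^4 irradiated immature CD14+ DCs plus glycolipid at 10 μg/ml. Supernatants were collected at 18 h and read on a 22-plex Luminex bead panel. Triplicates, mean ± SD.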

[2] = Induction of IL2 secretion in human CD161+ CD3+ NKT cells at 10 ug/ml after 18 hrs relative to basal level; assay type: functional; how it was run: as §1
[3] = Induction of IL12p70 secretion in human CD161+ CD3+ NKT cells at 10 ug/ml after 18 hrs relative to basal level; assay type: functional; how it was run: as §1
[4] = Induction of IL12p40 secretion in human CD161+ CD3+ NKT cells at 10 ug/ml after 18 hrs relative to basal level; assay type: functional; how it was run: as §1
[5] = Induction of RANTES secretion in human CD161+ CD3+ NKT cells at 10 ug/ml after 18 hrs relative to basal level; assay type: functional; how it was run: as §1
[6] = Induction of MIPalpha secretion in human CD161+ CD3+ NKT cells at 10 ug/ml after 18 hrs relative to basal level; assay type: functional; how it was run: as §1
[7] = Induction of MCP1 secretion in human CD161+ CD3+ NKT cells at 10 ug/ml after 18 hrs relative to basal level; assay type: functional; how it was run: as §1
[8] = Induction of IL8 secretion in human CD161+ CD3+ NKT cells at 10 ug/ml after 18 hrs relative to basal level; assay type: functional; how it was run: as §1
[9] = Induction of TNFalpha secretion in human CD161+ CD3+ NKT cells at 10 ug/ml after 18 hrs relative to basal level; assay type: functional; how it was run: as §1
TC1 = assay: Antitumor activity in TC1 cells xenografted C57BL/6 mouse assessed as suppression of tumor growth at 2 ug, iv; assay type: functional, cell-based
How it was run: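 C57BL/6 mice (n = 5/group) were inoculated i.v. with TC-1 lung cancer cells. They were then treated i.v. with 2 μg glycolipid per mouse, or 100 μl of 1% DMSO, twice weekly for 4 weeks. Kaplan–Meier survival and body weight were followed, with tumor-free mice as an additional control.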

4T1 = assay: Antitumor activity in mouse 4T1 cells xenografted BALB/c mouse assessed as suppression of tumor growth at 2 ug, iv; assay type: functional, cell-based
How it was run: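 BALB/c mice (n = 6) were inoculated s.c. with 4T1 breast cancer cells. From day 3 they were treated i.v. with glycolipid or vehicle twice weekly for 4 weeks. Tumor volume was recorded every 3 days for 1 month, and survival was monitored up to 54 days.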

Mus musculus [10] = assay: Induction of IFN-gamma secretion in BALB/c mouse serum at 2 ug, iv after 18 hrs relative to control; assay type: functional
How it was run: (§2)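 BALB/c mice received an i.v. injection of 100 μl of glycolipid diluted to 20 μg/ml in saline from DMSO stock, with 1% DMSO as vehicle. Serum cytokines/chemokines were measured at 2 and 18 h after injection.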

Mus musculus [11] = assay: Induction of IL1-beta secretion in BALB/c mouse serum at 2 ug, iv after 18 hrs relative to control; assay type: functional; how it was run: as §2
Mus musculus [12] = assay: Induction of IL2 secretion in BALB/c mouse serum at 2 ug, iv after 2 hrs relative to control; assay type: functional; how it was run: as §2
Mus musculus [13] = assay: Induction of IL12p70 secretion in BALB/c mouse serum at 2 ug, iv after 18 hrs relative to control; assay type: functional; how it was run: as §2
Mus musculus [14] = assay: Induction of IL12p40 secretion in BALB/c mouse serum at 2 ug, iv after 18 hrs relative to control; assay type: functional; how it was run: as §2
Mus musculus [15] = assay: Induction of RANTES secretion in BALB/c mouse serum at 2 ug, iv after 2 hrs relative to control; assay type: functional; how it was run: as §2
Mus musculus [16] = assay: Induction of MIPbeta secretion in BALB/c mouse serum at 2 ug, iv after 2 hrs relative to control; assay type: functional; how it was run: as §2
Mus musculus [17] = assay: Induction of MCP1 secretion in BALB/c mouse serum at 2 ug, iv after 2 hrs relative to control; assay type: functional; how it was run: as §2
Mus musculus [18] = assay: Induction of KC secretion in BALB/c mouse serum at 2 ug, iv after 2 hrs relative to control; assay type: functional; how it was run: as §2
Mus musculus [19] = assay: Induction of TNFalpha secretion in BALB/c mouse serum at 2 ug, iv after 18 hrs relative to control; assay type: functional; how it was run: as §2
Mus musculus [20] = assay: Induction of IL3 secretion in BALB/c mouse serum at 2 ug, iv after 2 hrs relative to control; assay type: functional; how it was run: as §2
Mus musculus [21] = assay: Induction of GM-CSF secretion in BALB/c mouse serum at 2 ug, iv after 2 hrs relative to control; assay type: functional; how it was run: as §2
Mus musculus [22] = assay: Induction of IL4 secretion in BALB/c mouse serum at 2 ug, iv after 2 hrs relative to control; assay type: functional; how it was run: as §2
Mus musculus [23] = assay: Induction of IL6 secretion in BALB/c mouse serum at 2 ug, iv after 2 hrs relative to control; assay type: functional; how it was run: as §2
Mus musculus [24] = assay: Induction of IL10 secretion in BALB/c mouse serum at 2 ug, iv after 18 hrs relative to control; assay type: functional; how it was run: as §2
Mus musculus [25] = assay: Induction of IL13 secretion in BALB/c mouse serum at 2 ug, iv after 2 hrs relative to control; assay type: functional; how it was run: as §2
[26] = Induction of IL3 secretion in human CD161+ CD3+ NKT cells at 10 ug/ml after 18 hrs relative to basal level; assay type: functional; how it was run: as §1
[27] = Induction of GM-CSF secretion in human CD161+ CD3+ NKT cells at 10 ug/ml after 18 hrs relative to basal level; assay type: functional; how it was run: as §1
[28] = Induction of IL15 secretion in human CD161+ CD3+ NKT cells at 10 ug/ml after 18 hrs relative to basal level; assay type: functional; how it was run: as §1
[29] = Induction of IL4 secretion in human CD161+ CD3+ NKT cells at 10 ug/ml after 18 hrs relative to basal level; assay type: functional; how it was run: as §1
[30] = Induction of IL6 secretion in human CD161+ CD3+ NKT cells at 10 ug/ml after 18 hrs relative to basal level; assay type: functional; how it was run: as §1
[31] = Induction of IL10 secretion in human CD161+ CD3+ NKT cells at 10 ug/ml after 18 hrs relative to basal level; assay type: functional; how it was run: as §1
[32] = Induction of IL13 secretion in human CD161+ CD3+ NKT cells at 10 ug/ml after 18 hrs relative to basal level; assay type: functional; how it was run: as §1
NKT = assay: Stimulation of cell expansion of human invariant CD161+/ Valpha24+/ CD56+/ CD3+ NKT cells by flow cytometry method; assay type: functional, cell-based
How it was run: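 CD56+ NK/NKT mixtures (2 × 10^6) were isolated from human leukopaks with anti-CD56 microbeads. They were cocultured with 4 × 10^5 autologous immature CD14+ DCs pulsed with glycolipid at 3 μg/ml, or with 0.3% DMSO, on day 2 for 18 h. Suspension cells were then transferred and kept in 100 units/ml IL-2 with fresh medium every 3 days. On day 9, CD161+/Vα24TCR+ cells were gated by flow cytometry and total Vα24i NKT cells counted. Triplicates, mean ± SD.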

Mus musculus [33] = assay: Activation of B cells in BALB/c mouse at 2 ug, iv after 72 hrs by flow cytometry; assay type: functional, organism-based

SMILES	Activity [1]	Activity [2]	Activity [3]	Activity [4]	Activity [5]	Activity [6]	Activity [7]	Activity [8]	Activity [9]	Activity (TC1)	Activity [26]	Activity [27]	Activity [28]	Activity [29]	Activity [30]	Activity [31]	Activity [32]	further results
CCCCCCCCCCCCCCC[C@@H](O)[C@H](CO[C@H]1O[C@H](C(=O)O)[C@H](O)[C@H](O)[C@H]1O)NC(=O)CCCCCCCCCCCCC	2.4	1.3	1.7	1.9	2.4	3.5	1.7	2.3	5.5	Active	1.7	2.9	2	2.9	2.3	1.7	2	Activity (4T1): Active; Activity (Mus musculus [10]): 3.1; Activity (Mus musculus [11]): 2; Activity (Mus musculus [12]): 17.2; Activity (Mus musculus [13]): 1.2; Activity (Mus musculus [14]): 1.9; Activity (Mus musculus [15]): 0.9; Activity (Mus musculus [16]): 1.4; Activity (Mus musculus [17]): 5.6; Activity (Mus musculus [18]): 7.6; Activity (Mus musculus [19]): 6; Activity (Mus musculus [20]): 2.8; Activity (Mus musculus [21]): 4.9; Activity (Mus musculus [22]): 26.8; Activity (Mus musculus [23]): 1.7; Activity (Mus musculus [24]): 1.1; Activity (Mus musculus [25]): 2.3
CCCCCCCCCCCCCC[C@@H](O)[C@@H](O)[C@H](CO[C@H]1O[C@H](CO)[C@H](O)[C@H](O)[C@H]1O)NC(=O)CCCCCc1ccccc1	4.6	5.9	3.3	2.4	1.8	3	1.3	2.2	8.7	Active	4.1	5.6	2.6	3	2.7	2.4	2.6	Activity (NKT): Active; Activity (Mus musculus [33]): Active
